Laboratory results reported in ChEMBL document CHEMBL1156169, “Discovery of triarylethanolamine inhibitors of the Kv1.5 potassium channel” (Bioorg Med Chem Lett, 2010).
In brackets after ≈: the same amount, converted by molar mass.

Assays:
[1] = Aqueous solubility at pH 7.4; format: physicochemical
Procedure, shortened: (§1)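 Solubility measured in buffered aqueous solution at the pH stated for each line and expressed as mg/mL. Solid samples were checked by microscopy under plain polarized light and were crystalline; the specific crystal form was not determined.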

[2] = Aqueous solubility at pH 5.2; format: physicochemical; procedure, shortened: as §1
[3] = Clearance in rat; format: ADME, organism-based; conditions: in vivo
[4] = Volume of distribution in rat; format: ADME, organism-based; conditions: in vivo
[5] = Half life in rat; format: ADME, organism-based; conditions: in vivo
[6] = Plasma concentration in rat at 0.01 mg/kg/min, iv after 20 mins; format: ADME, organism-based; set-up: route intravenous
[7] = Plasma concentration in rat at 0.03 mg/kg/min, iv after 20 mins; format: ADME, organism-based; set-up: route intravenous
[8] = Plasma concentration in rat at 0.06 mg/kg/min, iv after 20 mins; format: ADME, organism-based; set-up: route intravenous
[9] = Plasma concentration in rat at 0.2 mg/kg/min, iv after 20 mins; format: ADME, organism-based; set-up: route intravenous
[10] = Plasma concentration in rat at 0.6 mg/kg/min, iv after 20 mins; format: ADME, organism-based; set-up: route intravenous
[11] = Drug level in rat plasma at 435 ug/kg/min, iv after 1 hr; format: ADME, organism-based; conditions: 0.435 mg/kg
[12] = Drug level in rat brain at 435 ug/kg/min, iv after 1 hr; format: ADME, organism-based; conditions: 0.435 mg/kg, read-out: Drug uptake
in vivo = conditions: rat, brain/plasma, iv, 0.435 mg/kg
[13] = Aqueous solubility at pH 7.2; format: physicochemical; procedure, shortened: as §1

Row | Structure (SMILES) | solubility [1] [mg/mL] | solubility [2] [mg/mL] | clearance [3] [L/h/kg] | Vd [4] [L/kg] | half-life [5] [h] | concentration at 20 min [6] [µM] | concentration at 20 min [7] [µM] | concentration at 20 min [8] [µM] | concentration at 20 min [9] [µM] | concentration at 20 min [10] [µM] | concentration at 1 h [11] [µM] | concentration at 1 h [12] [µM] | Kp at 1 h (in vivo) | solubility [13] [mg/mL]
1 | OC(c1cccnc1)(c1cccnc1)C(c1ccccc1)N1CCCC1 (stereo not given) | 0.11 (≈ 318 µM) | 1.4 (≈ 4050 µM) | 3.54 | 3.4 | 1.1 | 0.185 | 0.651 | 1.78 | 4.9 | 9.62 | 23.4 | 13.7 | 0.58 | –
2 | OC(c1cccnc1)(c1cccnc1)C(c1ccccc1)N1CCCCC1 (stereo not given) | 0.0054 (≈ 15 µM) | – | – | – | – | – | – | – | – | – | – | – | – | –
3 | OC(c1cccnc1)(c1cccnc1)C(c1ccccc1)N1CCOCC1 (stereo not given) | – | – | – | – | – | – | – | – | – | – | – | – | – | 0.043 (≈ 119 µM)
